The values that follow come from the RNAGym collection of RNA variant scans (doi:10.1126/science.aae0568).

Fewer inactive variants are shown than the library holds.

The chains are these.
B1: tRNA (parent)
chain: GUUCCGUUGGCGUAAUGGUAACGCGUCUCCCUCCUAAGGAGAAGACUGCGGGUUCGAGUCCCGUACGGAACG

Variants of B1 are the subject of this data set. As to the kind of experiment: yeast fitness relative to wild type (ratio to wild type); higher = fitter; tRNA-Arg(CCU), competitive growth, 37 C, YPD. In short, it runs like this:
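Genotype frequency changes were the basis for Darwinian fitness relative to wild type. The frequencies came from 100-nucleotide paired-end sequencing of gene amplicons from the start population and each end population of pooled yeast strains with tRNA-Arg(CCU) gene variants at the native locus. Competition ran in YPD at 37°C for 24 hours in six replicates, genotypes needed ≥ 100 starting reads, and estimates < 0.5 were set to 0.5.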
C4U G39A A42G G67A: the yeast fitness is not above 0.5.
Take C4U C66U: the yeast fitness is 0.978.
As to C4U C33A A42G, the yeast fitness is not above 0.5.
In the case of C4U G52C, the yeast fitness stood at 0.726.
As for C4U C30U C31G, the yeast fitness came to 0.583.
Turning to C4U G12C C29U C31U U54G A65U G67A, the yeast fitness was not above 0.5.
On to C4U G6A A36C, for which the yeast fitness is not above 0.5.
For C4U G39C U59G C62A, the yeast fitness is not above 0.5.
For the variant C4U C11U G25C, the yeast fitness worked out at 0.747.
As for C4U C11A A42G G48C A65U, the yeast fitness is 0.555.
With C4U A42C C55U the figure was not above 0.5; with C4U A42U G67C, 0.676; with C4U G23C U47C C49A G68C, not above 0.5.
For the variant C4U C11G C34U, the yeast fitness stood at 0.551.
C4U G23C: the yeast fitness was 0.716.
For the variant C4U C34A A43U U47C C62G C66A, the yeast fitness was not above 0.5.
With C4U G6A U8G C31U C49A G67A the figure was not above 0.5; with C4U G12C U28G C62G, not above 0.5; with C4U C55U, 0.694.
With C4U G9A C34U A36G C55G A57U G67A the figure was not above 0.5; with C4U C34U A40C G41A C62U A65U, not above 0.5; with C4U U7A A36G, not above 0.5.
Turning to C4U U7A A36U, the yeast fitness was 0.567.
Turning to C4U A42C G58A, the yeast fitness was 0.567.
With C4U G9A C22G A42U the figure was 0.546.
As to C4U C11U C22G A45U, the yeast fitness is not above 0.5.
In the case of C4U G25C G68A, the yeast fitness was found to be 0.976.
For the variant C4U U7A A36U A70G, the yeast fitness was not above 0.5.
Next, C4U C22G U28A A36U A65U: not above 0.5; C4U G6C C33A A40C G41A U59A U64A C66G: not above 0.5; C4U C11G A45U: 0.545.
As to C4U G44A C61G, the yeast fitness was not above 0.5.
With C4U G6C C30G the figure was not above 0.5.
As for C4U C22G U28C U59C, the yeast fitness is not above 0.5.
For the variant C4U C29U G63A, the yeast fitness stood at 0.517.
Next, C4U C11U C33U: 0.575; C4U C22U C62U: 0.62; C4U G25A U54A: not above 0.5.
Turning to C4U C22G U28A A36U G51A, the yeast fitness is not above 0.5.
In the case of C4U G41C G48A C61A, the yeast fitness was not above 0.5.
Regarding C4U C61U, the yeast fitness is 0.977.
With C4U C11A G39A G51A G67C the figure was not above 0.5; with C4U C11U U35A, 0.523; with C4U C33U, 0.789.
Regarding C4U C33G, the yeast fitness was 0.722.
As for C4U G12A A45C C49U, the yeast fitness was not above 0.5.
As to C4U C34A G44C, the yeast fitness is 0.636.
Next, C4U C24A: 0.574; C4U A57G G58C: 0.736.
As to C4U C24A A43G G63C, the yeast fitness is not above 0.5.
On to C4U G12A U28A A42C, for which the yeast fitness stood at 0.515.
With C4U C24A A57U C60A G68C the figure was not above 0.5; with C4U C5A A40C G68C, not above 0.5; with C4U A42U C61G, 0.593.
On to C4U A45C C60G, for which the yeast fitness amounted to 0.671.
As to C4U G18C A20C G39A, the yeast fitness is not above 0.5.
Next, C4U G12C C30G A36C: not above 0.5; C4U G10A C22U G44C: not above 0.5; C4U G12A A42U: not above 0.5.
With C4U G52C C61A, the yeast fitness came out at 0.581.
Next, C4U G18A C22U A40C: not above 0.5.
Regarding C4U A45G U53G, the yeast fitness was not above 0.5.
Turning to C4U G12A C60A, the yeast fitness is not above 0.5.
With C4U C5G U28C A70C the figure was 0.637; with C4U C55U A65G, 0.554.
As for C4U C30A, the yeast fitness is 0.917.
Next, C4U C27U A57C C61U: not above 0.5.
On to C4U C29A G52C C55A U59G, for which the yeast fitness was determined as 0.554.
Next, C4U C31G A40G A45C U53A A70U: not above 0.5; C4U A45U C66G: 0.598; C4U G44A U47C G56A: not above 0.5.
Next, C4U C5G U7G C33A A70U: not above 0.5.
For the variant C4U G44C A69U A70G, the yeast fitness is not above 0.5.
In the case of C4U G51C U59G U64C, the yeast fitness was not above 0.5.
Consider C4U C11A A37C A65C, for which the yeast fitness is not above 0.5.
In the case of C4U G41C, the yeast fitness worked out at 0.819.
For C4U G10A C22G, the yeast fitness amounted to 0.642.
On to C4U C5G G41A A70G, for which the yeast fitness is not above 0.5.
On to C4U C11U U13C C33G A40C, for which the yeast fitness is not above 0.5.
As for C4U U7A C30G C34G A40C A57U, the yeast fitness is not above 0.5.
Take C4U G12A G39C C49A U64G: the yeast fitness is 0.544.
Take C4U C22G U59C: the yeast fitness turned out to be 0.712.
For the variant C4U C33A A40U G68A, the yeast fitness was not above 0.5.
Consider C4U C11A C22U A42U, for which the yeast fitness is 0.577.
Next, C4U G6A A15U A20C G25C U35A: not above 0.5.
C4U G9A C22A U26A G52C G67A: the yeast fitness was not above 0.5.
For the variant C4U C5G U28C G67C, the yeast fitness was 0.909.
For the variant C4U G17C G18C C22A C60A C66U, the yeast fitness is not above 0.5.
Next, C4U G25C C34U A65U: not above 0.5; C4U C29A G52C U54C C55A U59G: not above 0.5; C4U G12C C60G A70C: not above 0.5.
Next, C4U C27A A43U G51C: not above 0.5.
Consider C4U G10C G48C G63C G67A, for which the yeast fitness is not above 0.5.
C4U G9A A15U A20C C27A C61G A65C: the yeast fitness is not above 0.5.
As for C4U C24A C30G A65U C66A, the yeast fitness was not above 0.5.
Next, C4U C5G C34U U54A: not above 0.5; C4U C33A A40U: 0.564; C4U C29A G52C C55G U59G: 0.656.
For the variant C4U G9C G18A A21G C24U A37C, the yeast fitness was found to be 0.694.
C4U C60U C62A: the yeast fitness was not above 0.5.
As for C4U C24G C34A A45C G56A C61A A65C A69C A70G, the yeast fitness is 0.597.
Take C4U C5G C29G C31G A37C G63A: the yeast fitness turned out to be 0.542.
Next, C4U C11A A65C: 0.538.
As for C4U C11A G12A A42U C49U G51A, the yeast fitness is not above 0.5.
Next, C4U G48C A70U: 0.542; C4U C22G C29G C31A A69C: not above 0.5.
C4U C27U: the yeast fitness came to 1.02.
As for C4U C27G, the yeast fitness came out at 0.656.
As for C4U C27A, the yeast fitness is 0.737.
Consider C4U C29A A36C A40U G51A G68C, for which the yeast fitness is not above 0.5.
For the variant C4U G58C A69C, the yeast fitness came to 0.765.
Take C4U G52A A70U: the yeast fitness was determined as 0.604.
For C4U C22G U28A A36U C66U, the yeast fitness is not above 0.5.
Next, C4U C46U C49G U59C: not above 0.5.
Next, C4U G48A G50A: 0.961.
Take C4U U7A C46G A65C: the yeast fitness was found to be 0.535.
With C4U G44C A57U, the yeast fitness is 0.595.
As to C4U A43U, the yeast fitness turned out to be 0.963.
Next, C4U A43C: 1.01.
Regarding C4U G18A A21C A36U, the yeast fitness is not above 0.5.
As for C4U C11G C34U C55U, the yeast fitness is not above 0.5.
With C4U C34G A69G the figure was not above 0.5; with C4U A40U U47C, 0.643.
As for C4U G6A A15U A20C G25C U35A A45U, the yeast fitness is not above 0.5.
With C4U C11U C30G the figure was not above 0.5.
Consider C4U C5U A14C G68A, for which the yeast fitness was not above 0.5.
Turning to C4U G9C A20G A45G C61A G67A, the yeast fitness was not above 0.5.
With C4U G48C G67U A69C, the yeast fitness is not above 0.5.
As for C4U C24A U47G U59C, the yeast fitness was not above 0.5.
With C4U C5G C29U U32A C33U the figure was not above 0.5; with C4U G12A A40U A65C, not above 0.5.
Consider C4U G67C, for which the yeast fitness came out at 0.829.
As for C4U C29G C30U, the yeast fitness was not above 0.5.
With C4U C11A G67U the figure was not above 0.5; with C4U G25C, 0.999.
Take C4U G38C C61U: the yeast fitness was found to be 0.54.
C4U G10C G23A U26C U32C A43G U53A: the yeast fitness is not above 0.5.
Next, C4U C11U C22G: 0.629; C4U C27U G39C G52A G56A: 0.614; C4U C30A A37U G44C U53A: not above 0.5.
For the variant C4U C27G C31G, the yeast fitness was not above 0.5.
Next, C4U G50A G67C: 0.578; C4U G50A G67A: 0.553; C4U G38C A65G: 0.621.
Turning to C4U C24U A43G C60U C61G, the yeast fitness is not above 0.5.
Next, C4U A69G: 0.901.
Regarding C4U U7A A36U A65G, the yeast fitness is 0.535.
In the case of C4U C30A G50C G56A C62U G67U, the yeast fitness is not above 0.5.
With C4U C27G A65U the figure was not above 0.5; with C4U C22G A42G, 0.695.
Take C4U G9A U54A: the yeast fitness is not above 0.5.
C4U G50A: the yeast fitness was 0.965.
As to C4U C5G G18C C34U A69C, the yeast fitness was not above 0.5.
As for C4U C24G A37G, the yeast fitness came to 0.567.
With C4U C24G U26A U28G C66A, the yeast fitness is not above 0.5.
For C4U C46G C61G A65C, the yeast fitness is 0.588.
For C4U G12A A20G C22U G68C, the yeast fitness is not above 0.5.
With C4U G63A the figure was 0.894; with C4U G63C, 0.782.
For C4U C27G A65U A70G, the yeast fitness is not above 0.5.
Take C4U C11A G12A G48A A57C: the yeast fitness was not above 0.5.
With C4U G39A A42G G63A G67A the figure was not above 0.5; with C4U C5G C60A, not above 0.5.
Regarding C4U C30A A45G C55G A65G, the yeast fitness was found to be 0.636.
As for C4U C30A G68A, the yeast fitness is 0.786.
On to C4U G12C U54G, for which the yeast fitness is not above 0.5.
Regarding C4U C24U C27G, the yeast fitness is not above 0.5.
